This is one part of a sample in which hits are shown more often than they occur.
UPR XBP1 act: adaptive UPR (XBP1) activation; CHO-XBP1 luciferase reporter, IRE1-XBP1 UPR activation, luminescence; percent of tunicamycin response, DMSO as zero; activation, % at 20 µM; 330,000 compounds, 0.33% hits; AID 463104;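 active = versus positive control, 20 µM dose yields 30% or more activation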;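 also: 100% = tunicamycin at 10 µg/mL and 0% = DMSO only wells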
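Material: IRE1-XBP1 luciferase reporter CHO line / Quantity: one thousand reporter cells per well / Buffer or medium: F12 with 10% serum / Compound: 20 µM single concentration, DMSO 1% / Times: 6 h treatment, 37 °C / Detection: Steady-Glo luciferase glow luminescence, 10 min after reagent addition / Benchmarks: tunicamycin high, DMSO low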
Tb MetRS inh: Trypanosoma brucei MetRS inhibition. purified T. brucei MetRS, ATP depletion, Kinase-Glo luminescence. inhibition, % at 11.9 µM. 360,000 compounds, 0.4% hits. AID 624268;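 active = inhibition above a per-plate cutoff of the control wells' mean inhibition plus 3 SD, cut at about 5.5% in these data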;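 also: 0% = DMSO wells median and 100% = median of wells with control inhibitor compound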
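Dosing: 11.9 µM compound single dose, 0.9% DMSO; Assay system: purified T. brucei MetRS enzyme; Measured by: Kinase-Glo luciferase luminescence reporting remaining unconsumed ATP; Schedule: 15 min plus 2 h at 25 °C.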
V-ATPase pHluor: alters yeast V-ATPase proton transport; response, % at 10 µM; S. cerevisiae, pHLuorin cytosolic pH fluorescence; 350,000 compounds, 0.37% hits; in the data active = response mostly above about 7.3%, no sharp cut-off; inactive = mostly below about 5.4%; also: actives read high
CHOP inhibitor: blocks CHOP induction under ER stress. CHO-K1 CHOP-promoter luciferase, tunicamycin-induced, 15-18 h. inhibition, % at 10 µM. 220,000 compounds, 3.8% hits. AID 2732;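 active = compounds that reduced the stress-induced luciferase reporter signal by more than about 70% of percent inhibition, limit read from the data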;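 also: 0% = tunicamycin plus vehicle and 100% = wells without tunicamycin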
UPR CHOP act: apoptotic UPR (CHOP) activation. CHO-CHOP luciferase reporter, luminescence; percent of tunicamycin response over DMSO baseline. 330,000 compounds, 0.34% hits. activation, % at 10 µM. AID 449763;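 active = at 10 µM dose, activation of 40% or more, normalized to positive control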;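 also: 100% = tunicamycin at 10 µg/mL and 0% = DMSO alone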
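Material: CHO-CHOP cells, stable luciferase reporter of PERK-eIF2a-CHOP signalling; quantity: 500 reporter cells seeded per well; buffer or medium: F12 medium containing 10% fetal bovine serum; compound: one dose, 10 µM in 0.5% DMSO; incubation: 6 h compound treatment, 37 °C; measured by: Steady-Glo luciferase luminescence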
Numbers without * were called inactive; . = no result shown.

SMILES	UPR XBP1 act	Tb MetRS inh	V-ATPase pHluor	CHOP inhibitor	UPR CHOP act
O=C(CN(c1ccc(Cl)cc1)S(=O)(=O)c1ccccc1)N1CCN(c2ccccc2)CC1	-3.7	-0.3	-4.2	73.2*	-1.9
Cc1ccc(S(=O)(=O)Nc2ccc(NC(=O)CN3CCCCC3)c(Cl)c2)cc1	0.9	-0.5	3.3	94.7*	-0.2
CCC(=O)Nc1ccc(S(=O)(=O)N2CCC(c3nc4ccccc4[nH]3)CC2)cc1	-2.9	0.5	-1.6	.	-0.2
COc1ccc(OCc2cc(C(=O)N3C[C@H]4CC[C@H]3C4)no2)c(Cl)c1	5.0	0.0	5.1	.	6.9
O=C(CN(C1CCCCC1)C1CCCCC1)N1CCc2ccccc2C1	-1.1	-2.8	-8.1	87.1*	-0.6
COc1cc(/C=C(\C#N)C(=O)Nc2cc(C(F)(F)F)ccc2Cl)ccc1OCC(=O)Nc1cccc(C(F)(F)F)c1	-3.4	-1.1	-5.9	73.9*	0.6
CCCCN(CCCC)CC(O)COc1ccccc1Br (stereo not drawn)	-3.8	-0.8	-1.2	28.2	-0.7
CCOC(=O)/C(=C/C=C1\Sc2cc(C)c(C)cc2N1CC)C(C)=O	.	-0.8	0.3	93.6*	.
COc1ccc(C(CNC(=O)c2oc3ccc(Br)cc3c2C)N2CCCCC2)cc1 (stereo not drawn)	1.8	-0.5	-0.7	78.4*	0.8
O=C(c1ccccc1)c1c[nH]c2ccccc12	.	-0.1	0.8	.	.
O=C(COc1ccc(Cl)cc1Cl)N/N=C/c1cccnc1	-1.5	1.3	0.3	.	2.0
COc1c(C(CC(C)C)OC(C)=O)ccc2c1C(=O)OCc1cc(C)cc(O)c1O2 (stereo not drawn)	0.0	-2.2	-1.2	71.9*	3.9
CCC1Oc2ccc(C)cc2N(CC(=O)NCc2cccs2)C1=O (stereo not drawn)	-0.4	-0.7	2.5	18.4	0.8
CC(=O)n1cc(N(C(=O)CCl)c2ccc([N+](=O)[O-])cc2)c2ccccc21	-9.1	-0.1	-0.3	105.7*	-7.6
O=C(C(Cl)Cl)N1CCN(Cc2ccccc2)CC1	-3.7	-0.1	0.0	25.3	16.5
CN(CC(=O)Nc1ccc(Cl)c(C(F)(F)F)c1)C(=O)c1ccc(N2CCOCC2)c([N+](=O)[O-])c1	-6.1	0.0	-2.5	.	-0.3
CC(/C=N/NC(=O)c1cc(-c2ccc(C)o2)[nH]n1)=C\c1ccccc1	-1.2	-0.3	-0.6	93.5*	-2.4
O=C(N/N=C/c1cccc(Cl)c1Cl)Nc1ccccc1	3.5	-0.8	-0.5	71.4*	3.2
C=CCNC(=S)N/N=C/c1ccc(C(C)(C)C)cc1	.	-0.9	-0.2	95.3*	.
O=c1[nH]c(=S)[nH]c2c1C(c1cccc(C(F)(F)F)c1)OC(CCc1ccccc1)C2 (stereo not drawn)	.	-0.2	.	.	.
N#Cc1c(N2CCN(C(=O)c3ccccc3)CC2)nc(-c2ccccc2)c2c1CCCC2	-3.2	-0.4	2.3	71.8*	1.9
CCOC(=O)CSC1=NC(=O)/C(=C/c2ccc(Br)cc2)S1	4.2	-0.2	1.6	101.7*	7.7
O=[N+]([O-])c1ccccc1-c1cc(-c2cc(Cl)ccc2O)n[nH]1	.	0.0	-1.7	76.5*	.
CCC(=O)N(c1nnc(SCC(=O)c2ccc[nH]2)s1)C1CC1	-2.9	-0.3	18.1*	.	2.9
CCN1C/C(=C\c2cccc([N+](=O)[O-])c2)C(=O)/C(=C/c2cccc([N+](=O)[O-])c2)C1	.	-0.2	6.6	108.1*	.
SMILES	UPR XBP1 act	Tb MetRS inh	V-ATPase pHluor	CHOP inhibitor	UPR CHOP act
O=C(COc1coc(CN2CCc3ccccc3C2)cc1=O)Nc1ccc(F)cc1F	-2.3	-0.4	-4.5	.	0.3
CN(C)c1ccc(-c2ccnc3c2CC(C)(C(=O)NCCC(F)(F)F)O3)cc1 (stereo not drawn)	.	-0.3	.	.	.
CC(C)OC(=O)c1cc2c(ccn2C)n1CC(=O)N(Cc1ccccc1)c1ccc(F)cc1	1.1	-0.7	-5.1	70.5*	4.1
CCOc1ccc(S(=O)(=O)n2cc(-c3ccc(F)cc3)c(N)n2)cc1	-0.3	-0.1	-3.4	95.3*	1.9
CCOC(=O)C1(C)CCN1C(=O)c1cccc2ccccc12 (stereo not drawn)	.	0.2	.	.	.
C/C(=N\NC(=O)COc1ccc(C(C)(C)C)cc1)c1ccc(-n2ccnc2)cc1	-0.1	-0.2	0.3	95.1*	3.9
O=S(=O)(c1ccc(F)cc1)N1CC2CCCN2c2ccc(C(F)(F)F)cc21 (stereo not drawn)	0.1	0.6	-0.3	75.4*	3.1
Cc1ccccc1CN1CCN(S(=O)(=O)c2ccc(F)cc2)CC1	0.1	-0.9	0.6	87.9*	-1.6
CC(=O)Nc1cc(OC(C)=O)c2nonc2c1OC(C)=O	-6.7	28.3*	-3.0	.	-4.3
CCOC(=O)N1CCN(c2nc(-c3ccco3)cc(C(F)(F)F)n2)CC1	-4.2	-0.7	0.5	86.1*	-3.1
CCN1/C(=C/c2ccc3cc(C)ccc3[n+]2CC)Sc2ccccc21	-5.4	-0.8	3.6	107.8*	-6.5
CCCCCCCCCCCCC/C=C/C(O)C(N)CO (stereo not drawn)	.	.	.	-11.2	.
C=CCC[C@@H](CCCCC)OC(=O)/C=C/[C@H](O)[C@@H](O)C[C@@H](O)CC=C	.	-0.4	.	.	.
Nc1cccc(N=[N+]([O-])c2cccc(N)c2)c1	.	-0.1	0.7	.	.
CCC(C(=O)OCC(=O)NC(=O)NC(C)(C)C)c1ccccc1 (stereo not drawn)	-2.1	0.3	-3.2	75.5*	-1.0
O=C1Nc2ccc(Br)cc2/C1=C/C(=O)c1ccccc1	.	-0.2	-3.2	.	.
Cn1c(=O)[nH]c(=O)c2c1nc(N1CCCCCC1)n2CCCSc1nc2ccccc2o1	10.5	-0.2	3.2	95.1*	1.7
Cc1cccc(/C=C\c2nc3ccccc3c(=O)[nH]2)c1	-1.8	-0.3	-1.1	100.9*	1.1
O=C(CSc1nc2ccccc2[nH]1)Nc1ccc(F)cc1	1.1	16.6*	8.3	-2.1	-0.5
O=c1[nH]c(SCCOc2ccccc2)nc2ccccc12	3.1	0.7	0.9	76.8*	2.6
O=C1CC(=C2c3ccccc3-c3ccccc32)C(=O)N1CCN1CCN(c2cccc(Cl)c2)CC1	-0.6	0.3	4.0	.	-1.4
Cc1onc(-c2ccccc2Cl)c1-c1nc(-c2ccncc2)no1	7.2	0.5	21.2*	22.4	-3.5
COc1ccc2c(C(=O)c3ccc(Cl)cc3)n(CCCC(N)=O)[n+]([O-])c2c1	7.5	-0.4	4.3	.	1.6
COC(=O)c1ccccc1-c1ccc(/C=N/NC(=O)c2cc3ccccc3o2)o1	-2.4	1.3	0.3	15.8	-0.2
Cc1ccc(-c2onc3ccc(C4(C)OCCO4)cc23)cc1	2.7	-0.3	-1.7	85.7*	1.9
COc1ccc(CNC(=O)C2CCCN2C(=O)Nc2cccc(Cl)c2)cc1 (stereo not drawn)	.	-0.1	-1.2	.	.
O=C(Nc1ccccc1)C1=C[C@@H](c2ccc(C(F)(F)F)cc2)C[C@@H](OCc2ccc(CO)cc2)O1	-3.2	-0.5	-3.5	-18.2	2.2
N#C/C(=C\c1cccnc1)c1ccccn1	2.3	-0.1	3.1	.	5.1
Cc1ccccc1OCC(=O)Nc1ccccc1N1CCCCC1	1.0	-0.3	-2.5	88.8*	3.2

Screening data from PubChem.
